“Also recorded” adds a separate entry of the source. Like-named read-outs stand apart in the source and are kept apart here. Each block holds one molecule with its values, some of them ahead of it.
Columns and labels:
[1] = test system: Aβ42-induced activation of the FXII-mediated contact system; assay: Kallikrein activity assay; type: biochemical, human; details: DXS 0.1 μg/ml
Procedure, shortened: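 Aβ42 oligomers (overnight 4°C in HEPES buffer, 1 μM final) ± test compound (40 μM) shaken 30 min at RT in 20 mM HEPES pH 7.4/140 mM NaCl. Human FXII and plasma prekallikrein added (10 nM each), then S-2302 (0.67 mM final). A405 read at RT; rate over 30 min as mU/min. DXS 0.1 µg/ml ± test compound as positive control; triplicate.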

[2] = molecular target: T1, Aβ42-fibrinogen interaction (Homo sapiens, UniProt P05067); assay: AlphaLISA of the Aβ42-fibrinogen interaction; type: binding; details: triplicate
T1 sequence (P05067 672-713 limits assumed): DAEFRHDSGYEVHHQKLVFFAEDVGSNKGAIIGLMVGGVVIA
Procedure, shortened: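 Test compound (0.1–100 μM) incubated 30 min at RT with 10 nM biotinylated Aβ42 and 1 nM fibrinogen in 25 mM Tris-HCl pH 7.4, 150 mM NaCl, 0.05% Tween-20, 0.1% BSA. Anti-fibrinogen antibody, 20 μg/ml streptavidin donor and protein A acceptor beads added for 90 min at RT. Triplicate runs; IC50 from sigmoidal dose-response fit with 95% CI.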

Aβ aggregation = details: cited from earlier work
[3] = test system: fibrin clot formation from fibrinogen with or without Aβ42 oligomers; assay: In vitro clotting; type: biochemical, human; details: compound 20 μM; fibrinogen 1.5 μM; thrombin; 450 nm
Procedure, shortened: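 Purified human fibrinogen (1.5 μM) was preincubated with test compound (20 μM) or 0.4% DMSO vehicle, with or without Aβ42 oligomers (3 μM). Oligomers were made from HFIP-monomerized films: sonicated in DMSO, agitated overnight at 4°C, spun at 20,000 x g, and quantified by BCA. Clotting was started with thrombin (0.5 U/mL) and CaCl₂ (5 mM) in 20 mM HEPES pH 7.4, 137 mM NaCl at RT. A450 turbidity was followed over time, in triplicate.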

Aβ42 aggregation = Aβ42 aggregation (Homo sapiens, UniProt P05067); assay: Aβ42 aggregation kinetics by ThT fluorescence; type: biochemical; details: Aβ42 12.5 μM; compound 48 μM; 37°C, 26 hrs
Aβ42 aggregation, sequence (P05067 672-713 limits assumed): as above
Procedure, shortened: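 HFIP-monomerized Aβ42 was dissolved in DMSO by sonication, diluted in 20 mM HEPES pH 7.4/140 mM NaCl, spun 10 min at 4°C and kept on ice for ≤30 min. Wells were DMSO-matched; buffer ± compound served as controls. ThT was 33 μM final; plates shaken at 25 rpm, 37°C. Fluorescence (ex 440/em 480 nm) was read hourly. Triplicate.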

Aβ42 = details: surface plasmon resonance; cited from earlier work
[4] = molecular target: T1, Aβ42-fibrinogen interaction; details: positive control; cited from earlier work
AD mouse models = details: cited from earlier work
[5] = read-out: AlphaLISA (IC50), known Aβ aggregation inhibitors (Table 1), 10 nM biotinylated Aβ42, 1 nM fibrinogen

Molecule: Dextran sulfate
kallikrein activity (positive control) [1]: high kallikrein activity

Molecule: Tanshinone
IC50 [2, 5]: > 100 µM
inhibition of Aβ aggregation and its toxicity (Aβ aggregation): strongly inhibit

Molecule: O=C1NC(=O)c2cc(Nc3ccccc3)c(Nc3ccccc3)cc21 [4,5-Dianilino Pthalimide (DAPH), 4,5-Dianilino Pthalimide]
IC50 [2, 5]: 43.2 µM

Molecule: CN(C)CCN(Cc1ccccc1)C(=O)c1cc(-c2ccc(F)cc2)n2nc(C(C)(C)C)cc2n1 [RU-505]
inhibition of the Aβ42-fibrinogen interaction [4]: known inhibitor of the Aβ42-fibrinogen interaction
cognitive impairment (AD mouse models): lessened the severity
cortical inflammation (AD mouse models): reduced
vascular Aβ deposition (AD mouse models): reduced

More lines, main results first:

IC50 ([2]; RHS analogs of SEN1269 (Table 2), AlphaLISA): 17.8 µM
IC50 [2, 5]: 17.8 µM
Aβ42 aggregation (ThT fluorescence) (Aβ42 aggregation): effectively inhibited Aβ42 aggregation
Molecule: CN(C)c1cccc(Oc2cnc(Nc3cccc(O)c3)nc2)c1 [SEN1269]
turbidity of the normal fibrin clot formed in the absence of Aβ42 [3]: further decreased the turbidity
binding to Aβ42 (Aβ42): binds to Aβ42; also recorded: shown to bind Aβ42
inhibition of Aβ aggregation / β-pleated sheet assembly and toxicity (Aβ aggregation): potent Aβ aggregation inhibitor; also recorded: block

IC50 [2, 5]: > 100 µM
Molecule: Oc1cccc(Nc2ccc(Nc3cccc(O)c3)nn2)c1 [RS-0406]
inhibition of Aβ aggregation and its toxicity (Aβ aggregation): strongly inhibit
